For this assay, the target named is Integrin alpha-IIb/beta-3 (Homo sapiens, UniProt P08514+P05106). Description: The compound was tested in vitro for the inhibition of aggregation of human gel-filtered platelets(GFP). The gist of the method: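 Human gel-filtered platelets at 2 × 10⁸/mL were mixed with 0.1 mg/mL human fibrinogen, 1 mM CaCl₂ and the test compound, then challenged with ADP. Aggregation was read by light transmittance at 37 °C against control samples.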
Chain of Integrin alpha-IIb/beta-3 (P05106 27-788 limits assumed): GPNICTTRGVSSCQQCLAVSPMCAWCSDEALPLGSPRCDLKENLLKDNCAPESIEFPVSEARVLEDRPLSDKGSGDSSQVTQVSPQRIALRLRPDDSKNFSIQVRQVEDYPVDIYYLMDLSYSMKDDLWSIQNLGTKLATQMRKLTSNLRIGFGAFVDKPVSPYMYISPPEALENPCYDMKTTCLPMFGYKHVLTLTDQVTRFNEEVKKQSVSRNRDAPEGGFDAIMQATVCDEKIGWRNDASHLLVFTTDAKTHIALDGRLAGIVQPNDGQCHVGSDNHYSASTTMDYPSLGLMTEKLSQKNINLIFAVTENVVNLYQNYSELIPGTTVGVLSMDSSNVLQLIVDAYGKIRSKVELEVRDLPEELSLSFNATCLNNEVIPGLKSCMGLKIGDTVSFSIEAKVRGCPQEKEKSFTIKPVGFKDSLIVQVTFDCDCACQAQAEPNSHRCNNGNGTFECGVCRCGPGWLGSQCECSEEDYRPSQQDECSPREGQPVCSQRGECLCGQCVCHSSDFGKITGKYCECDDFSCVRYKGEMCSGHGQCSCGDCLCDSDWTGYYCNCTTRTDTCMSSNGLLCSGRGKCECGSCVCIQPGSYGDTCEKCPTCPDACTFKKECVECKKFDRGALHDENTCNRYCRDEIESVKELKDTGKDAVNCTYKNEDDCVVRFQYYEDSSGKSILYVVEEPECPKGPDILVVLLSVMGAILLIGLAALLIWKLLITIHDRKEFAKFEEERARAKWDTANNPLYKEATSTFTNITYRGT
Chain of Integrin alpha-IIb/beta-3 (P08514 32-887 limits assumed): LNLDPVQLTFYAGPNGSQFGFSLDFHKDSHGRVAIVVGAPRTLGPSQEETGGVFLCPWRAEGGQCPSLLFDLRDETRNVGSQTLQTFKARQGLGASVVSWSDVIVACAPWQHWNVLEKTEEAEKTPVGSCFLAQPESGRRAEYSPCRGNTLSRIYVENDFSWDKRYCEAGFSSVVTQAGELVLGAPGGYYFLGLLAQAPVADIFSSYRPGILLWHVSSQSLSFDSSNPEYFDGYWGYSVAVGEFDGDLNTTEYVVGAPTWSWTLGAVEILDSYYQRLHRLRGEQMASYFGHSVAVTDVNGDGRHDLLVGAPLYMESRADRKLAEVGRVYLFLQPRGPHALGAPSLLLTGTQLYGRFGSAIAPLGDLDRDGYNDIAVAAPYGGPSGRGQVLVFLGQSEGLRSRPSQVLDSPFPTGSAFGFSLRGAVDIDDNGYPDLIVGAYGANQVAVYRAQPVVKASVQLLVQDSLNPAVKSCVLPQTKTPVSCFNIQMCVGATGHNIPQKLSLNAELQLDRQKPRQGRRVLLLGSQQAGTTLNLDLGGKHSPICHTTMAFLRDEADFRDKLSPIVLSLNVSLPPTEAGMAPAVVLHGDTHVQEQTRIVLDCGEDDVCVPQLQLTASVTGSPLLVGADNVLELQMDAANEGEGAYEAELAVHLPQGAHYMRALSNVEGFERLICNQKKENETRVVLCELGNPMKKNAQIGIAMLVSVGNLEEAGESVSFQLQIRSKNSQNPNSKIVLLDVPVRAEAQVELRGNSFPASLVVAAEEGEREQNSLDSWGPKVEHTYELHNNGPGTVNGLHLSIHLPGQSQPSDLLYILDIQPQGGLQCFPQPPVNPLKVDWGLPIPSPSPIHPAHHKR
Chain of Integrin alpha-IIb/beta-3 (P08514 891-1039 limits assumed): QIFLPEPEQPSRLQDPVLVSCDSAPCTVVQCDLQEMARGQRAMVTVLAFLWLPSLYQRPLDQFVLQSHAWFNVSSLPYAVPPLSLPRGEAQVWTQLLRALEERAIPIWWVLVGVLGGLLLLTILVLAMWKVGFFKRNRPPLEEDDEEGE
One may read the IC50 as the concentration that gives 50% inhibition. In turn, `O=C(NC[C@@H](NS(=O)(=O)c1ccccc1)C(=O)O)c1cc2cc(CCC3CCNCC3)sc2s1` came in with an IC50 of 36 nM.
In turn, `O=C(NC[C@@H](NS(=O)(=O)c1cccnc1)C(=O)O)c1cc2cc(CCC3CCNCC3)sc2s1` yielded an IC50 of 19 nM.
`O=C(O)CCNC(=O)c1cc2cc(CCC3CCNCC3)sc2s1` [3-{[5-(2-Piperidin-4-yl-ethyl)-thieno[2,3-b]thiophene-2-carbonyl]-amino}-propionic acid] gave an IC50 of 410 nM.
With `O=C(O)CCNC(=O)c1cc2sc(CCC3CCNCC3)cc2s1` [3-{[5-(2-Piperidin-4-yl-ethyl)-thieno[3,2-b]thiophene-2-carbonyl]-amino}-propionic acid], the half-maximal inhibitory concentration (IC50) was 500 nM.
Compound `CCOCCS(=O)(=O)N[C@@H](CNC(=O)c1cc2cc(CCC3CCNCC3)sc2s1)C(=O)O` [(S)-2-(2-Ethoxy-ethanesulfonylamino)-3-{[5-(2-piperidin-4-yl-ethyl)-thieno[2,3-b]thiophene-2-carbonyl]-amino}-propionic acid] showed a 50% inhibitory concentration (IC50) of 7 nM.
Compound `CCOCCS(=O)(=O)N[C@@H](CNC(=O)c1cc2sc(CCC3CCNCC3)cc2s1)C(=O)O` [(S)-2-(2-Ethoxy-ethanesulfonylamino)-3-{[5-(2-piperidin-4-yl-ethyl)-thieno[3,2-b]thiophene-2-carbonyl]-amino}-propionic acid] came in with an IC50 of 10 nM.
Then `O=C(NC[C@H](NS(=O)(=O)c1ccc(Cl)cc1)C(=O)O)c1cc2cc(CCC3CCNCC3)sc2s1` [(S)-2-(4-Chloro-benzenesulfonylamino)-3-{[5-(2-piperidin-4-yl-ethyl)-thieno[2,3-b]thiophene-2-carbonyl]-amino}-propionic acid], with 11 nM; and `CCCCS(=O)(=O)N[C@@H](CNC(=O)c1cc2cc(CCC3CCNCC3)sc2s1)C(=O)O` [(S)-2-(Butane-1-sulfonylamino)-3-{[5-(2-piperidin-4-yl-ethyl)-thieno[2,3-b]thiophene-2-carbonyl]-amino}-propionic acid], with 32 nM.
Next, `CCCCS(=O)(=O)N[C@@H](CNC(=O)c1cc2sc(CCC3CCNCC3)cc2s1)C(=O)O` [(S)-2-(Butane-1-sulfonylamino)-3-{[5-(2-piperidin-4-yl-ethyl)-thieno[3,2-b]thiophene-2-carbonyl]-amino}-propionic acid]: 10 nM.
`CS(=O)(=O)N[C@@H](CNC(=O)c1cc2cc(CCC3CCNCC3)sc2s1)C(=O)O` [(S)-2-Methanesulfonylamino-3-{[5-(2-piperidin-4-yl-ethyl)-thieno[2,3-b]thiophene-2-carbonyl]-amino}-propionic acid] displayed a 50% inhibitory concentration (IC50) of 15 nM.
Next, `CS(=O)(=O)N[C@@H](CNC(=O)c1cc2sc(CCC3CCNCC3)cc2s1)C(=O)O` [(S)-2-Methanesulfonylamino-3-{[5-(2-piperidin-4-yl-ethyl)-thieno[3,2-b]thiophene-2-carbonyl]-amino}-propionic acid]: 14 nM.
In turn, `O=C(NC[C@H](NS(=O)(=O)c1cccnc1)C(=O)O)c1cc2cc(C3CCNCC3)sc2s1` [(S)-3-[(5-Piperidin-4-yl-thieno[2,3-b]thiophene-2-carbonyl)-amino]-2-(pyridine-3-sulfonylamino)-propionic acid] came in with a concentration for half-maximal inhibition (IC50) of 21 nM.
The compound `O=C(NC[C@H](NS(=O)(=O)c1cccs1)C(=O)O)c1cc2cc(CCC3CCNCC3)sc2s1` [(S)-3-{[5-(2-Piperidin-4-yl-ethyl)-thieno[2,3-b]thiophene-2-carbonyl]-amino}-2-(thiophene-2-sulfonylamino)-propionic acid] showed an IC50 of 9 nM.
With `O=C(NC[C@H](NS(=O)(=O)c1cccnc1)C(=O)O)c1cc2sc(CCC3CCNCC3)cc2s1` [(S)-3-{[5-(2-Piperidin-4-yl-ethyl)-thieno[3,2-b]thiophene-2-carbonyl]-amino}-2-(pyridine-3-sulfonylamino)-propionic acid], the IC50 came to 15 nM.
Next, `O=C(NC[C@H](NS(=O)(=O)c1cccs1)C(=O)O)c1cc2sc(CCC3CCNCC3)cc2s1` [(S)-3-{[5-(2-Piperidin-4-yl-ethyl)-thieno[3,2-b]thiophene-2-carbonyl]-amino}-2-(thiophene-2-sulfonylamino)-propionic acid]: 13 nM; `O=C(NC[C@H](NS(=O)(=O)c1cccnc1)C(=O)O)c1cc2cc(CCCC3CCNCC3)sc2s1` [(S)-3-{[5-(3-Piperidin-4-yl-propyl)-thieno[2,3-b]thiophene-2-carbonyl]-amino}-2-(pyridine-3-sulfonylamino)-propionic acid]: 23 nM.
